The values that follow come from ChEMBL document CHEMBL1150817, “Annomolin and annocherimolin, new cytotoxic annonaceous acetogenins from Annona cherimolia seeds” (J Nat Prod, 2001).

Converted amounts (≈) assume the structure as drawn.

For one data set, the system named is PC-3. Description: Cytotoxicity against human PC3 cells after 7 days by MTT assay. To be noted: for EC50: Homo sapiens, PC-3, 168 h, read-out: ED50 (the source's name). In kind it is functional. In outline:
(§1)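 Seven-day in vitro MTT assay run at the Purdue Cancer Center cell culture laboratory under standard protocols. Cell lines were A-549 lung carcinoma, MCF-7 breast carcinoma, HT-29 colon adenocarcinoma, A-498 kidney carcinoma, PC-3 prostate adenocarcinoma and MIA PaCa-2 pancreatic carcinoma. Adriamycin served as the positive control.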

A further data set concerns MIA PaCa-2. Put plainly: Cytotoxicity against human MIAPaCa2 cells after 7 days by MTT assay. To be noted: for EC50: Homo sapiens, MIA PaCa-2, 168 h, read-out: ED50 (the source's name). In kind it is functional. In outline: as §1
A further data set relates to A498. Put plainly: Cytotoxicity against human A498 cells after 7 days by MTT assay. In kind it is functional. To be noted: for EC50: Homo sapiens, A498, 168 h, read-out: ED50 (the source's name). In outline:
as §1
(In general: Tetrazolium assays rely on reduction of a dye to a coloured formazan, in cell work by metabolically active cells.)

The nature of data set [1]: Toxicity to Artemia salina. In kind it is organism-based. To be noted: in vivo. In outline: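 Brine shrimp lethality test (BST) on larvae, run routinely on extracts, fractions and isolated compounds during activity-directed fractionation.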
The test system of a further data set is A549. Description: Cytotoxicity against human A549 cells after 7 days by MTT assay. In kind it is functional. To be noted: A549, 168 h, read-out: ED50 (the source's name). The essentials: as §1
A further data set concerns MCF7. Put plainly: Cytotoxicity against human MCF7 cells after 7 days by MTT assay. In kind it is functional. The essentials: as §1
In a further data set the test system is HT-29. Put plainly: Cytotoxicity against human HT-29 cells after 7 days by MTT assay. In kind it is functional. In outline:
as §1

Usually LC50 stands for the concentration that kills 50% of the test population. Consider `CCCCCCCCCCCC/C=C\CC[C@@H](O)[C@H]1CC[C@H]([C@H](O)CCCC(O)CCCC[C@@H](O)CC2=C[C@H](C)OC2=O)O1` (stereo not given in full) [ANNOCHERIMOLIN], for which the EC50 with PC-3 is 1.02 µg/mL (≈ 1.64 µM); with A498 it was 0.153 µg/mL (≈ 0.246 µM); in the data set on A549 it was 1.56 µg/mL (≈ 2.5 µM). The ED50 in the data set on MIA PaCa-2 came out at 1.2 ×10⁻⁵ ug/ml; in the data set with MCF7, 4.06 ×10⁻⁶ ug/ml; with HT-29, 2.49 ×10⁻⁶ ug/ml. Also, the LC50 in data set [1] came out at 0.0058 µg/mL (≈ 0.00931 µM).

In the case of `CCCCCCCCCCCCCC[C@H](O)[C@@H]1CC[C@@H](CCCCC[C@@H](O)[C@H](O)CC[C@@H](O)CC2=C[C@H](C)OC2=O)O1` [ANNOMOLIN], the ED50 is given as 5.39 ×10⁻⁶ ug/ml with PC-3, 6.88 ×10⁻⁴ ug/ml with A498, 1.15 ×10⁻⁴ ug/ml in the data set with MCF7 and 8.92 ×10⁻⁵ ug/ml in the data set with HT-29. Besides, the EC50 with MIA PaCa-2 was 2.18 µg/mL (≈ 3.65 µM); in the data set on A549, 2.37 µg/mL (≈ 3.97 µM). In data set [1], this molecule returned a 50% lethal concentration (LC50) of 0.0094 µg/mL (≈ 0.0157 µM).

Turning to `COc1cccc2c1C(=O)c1c(O)c3c(c(O)c1C2=O)C[C@@](O)(C(=O)CO)C[C@@H]3O[C@H]1C[C@H](N)[C@H](O)[C@H](C)O1` [DOXORUBICIN], the EC50 in the data set with PC-3 was found to be 0.0502 µg/mL (≈ 0.0924 µM); in the data set on MIA PaCa-2, 0.00262 µg/mL (≈ 0.00482 µM); in the data set with A498, 0.00226 µg/mL (≈ 0.00416 µM); in the data set on A549 it was 0.00113 µg/mL (≈ 0.00208 µM); in the data set on MCF7 (Homo sapiens, MCF7, 168 h, read-out: ED50 (the source's name)) it was 0.0182 µg/mL (≈ 0.0335 µM); with HT-29 (Homo sapiens, HT-29, 168 h, read-out: ED50 (the source's name)) it was 0.0128 µg/mL (≈ 0.0235 µM).
